M5 antag: antagonists of human muscarinic M5 receptor (CHRM5). CHO-hM5 cells, Fluo-8 calcium fluorescence, ACh EC80. inhibition, % at 3 µM. hit rate 0.59% among 360,000. AID 624040;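 active means inhibition above a per-plate cutoff, the mean of that plate's test compounds plus 3 SD, cut at about 27% in these data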;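 further: 0% = acetylcholine EC80 with DMSO and 100% = DMSO without agonist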
Target sequence (P08912 whole entry, looked up): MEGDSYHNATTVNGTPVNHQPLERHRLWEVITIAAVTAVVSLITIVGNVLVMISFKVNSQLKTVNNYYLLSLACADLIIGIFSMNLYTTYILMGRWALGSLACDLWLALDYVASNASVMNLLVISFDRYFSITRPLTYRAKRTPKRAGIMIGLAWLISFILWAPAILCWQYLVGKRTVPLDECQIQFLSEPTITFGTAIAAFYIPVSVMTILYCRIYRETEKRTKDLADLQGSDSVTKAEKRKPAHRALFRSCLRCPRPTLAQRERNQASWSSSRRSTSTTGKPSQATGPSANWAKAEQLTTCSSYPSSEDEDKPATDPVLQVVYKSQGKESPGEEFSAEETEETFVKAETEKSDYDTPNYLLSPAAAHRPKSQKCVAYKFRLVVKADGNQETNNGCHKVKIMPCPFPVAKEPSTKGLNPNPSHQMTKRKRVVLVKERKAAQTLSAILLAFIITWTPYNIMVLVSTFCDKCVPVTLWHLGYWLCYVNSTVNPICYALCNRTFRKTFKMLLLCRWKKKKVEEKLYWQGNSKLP
M5 PAM: CHRM5 positive allosteric modulation; P08912; CHO-K1 hM5, Fluo-8 calcium, ACh EC20 PAM; 0% = ACh EC20, 100% = ACh EC100; activation, % at 3 µM; hit rate 0.3% among 360,000;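 active means activation above the run cutoff, the mean activation of all test compounds plus 3 SD, cut at about 18% in these data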
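System – CHO-K1 hM5 cells · Compound – 3 µM, single dose · Incubation – compound preincubation 140 s before EC20 acetylcholine addition · Technique – Fluo-8 calcium fluorescence · Measure – Max/basal fluorescence ratio as % of EC20–EC100 ACh window · Benchmarks – low control EC20 acetylcholine (0%), high control EC100 acetylcholine (100%) · Replication – singlicate, one well per test compound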
M4 PAM: positive allosteric modulators of human muscarinic M4 receptor. hit rate 0.4% among 360,000. activation, % at 3 µM. CHO-K1 hM4/Gqi5, Fluo-8 calcium fluorescence, ACh EC20; 0% = ACh EC20, 100% = maximal ACh. P08173;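 active means activation above its plate's cutoff, the mean activation of sample wells plus 3 SD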
M5 ag: CHRM5 agonism in calcium assay; hit rate 0.19% among 360,000; P08912; CHO-K1 hM5 cells, Fluo-8 calcium fluorescence; 0% DMSO wells, 100% maximal acetylcholine response; activation, % at 3 µM;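 active means activation above the run's mean over test compounds plus 3 SD, cut at about 23% in these data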;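 further: signal is peak over basal fluorescence ratio across the kinetic read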
M4 ag: agonists of human muscarinic M4 receptor (CHRM4); activation, % at 3 µM; P08173; hit rate 0.14% among 360,000; CHO-K1 hM4/Gqi5, Fluo-8 calcium fluorescence; vehicle 0%, full acetylcholine response 100%;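 active means activation above the run mean over all test wells plus 3 SD, cut at about 32% in these data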;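 further: peak over basal fluorescence ratio per well then scaled between controls; 0% = DMSO wells and 100% = acetylcholine at EC100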
M4 antag: CHRM4 antagonism in calcium assay. P08173. CHO-hM4 cells, ACh EC80, Fluo-8 calcium fluorescence. inhibition, % at 3 µM. hit rate 0.73% among 360,000;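 active means inhibition above its plate's cutoff, the mean inhibition of sample wells plus 3 SD, cut at about 27% in these data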;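 further: 0% = acetylcholine EC80 with DMSO and 100% = DMSO without agonist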
* marks the source's active call; other numbers are inactive results. In the library only some 1.8% were active in any assay of this set; here they are far more common.

SMILES | M5 antag | M5 PAM | M4 PAM | M5 ag | M4 ag | M4 antag
N#Cc1ccc(NC(=S)N2CCC3CC2c2cc(-c4ccc5c(c4)OCO5)ccc23)cc1 (configuration not stated) | 7 | -4 | 0 | -2 | 2 | -6
CC(C)(C)NC(=O)NC(=O)COC(=O)C1=COCCO1 | -3 | 36* | 10 | 2 | 0 | 9
C/C(=N\NC(=O)c1ccc2c(c1)OCO2)c1ccc(C(=O)O)s1 | 28* | -16 | -8 | 0 | 11 | 8
COc1ccc(C(C#N)CC(=O)c2ccc(OCc3ccccc3)c(OC)c2)cc1OC (configuration not stated) | 18 | 5 | 5 | 3 | 2 | -9
O=C1N[C@H](Cc2ccccc2)COC(=O)[C@H](Cc2ccc(F)cc2)C/C=C\C[C@@H]1CC(=O)N(CCO)Cc1ccccc1 | 10 | -14 | -9 | 1 | 20 | 2
CSCc1nnc(NC(=O)c2ccc(S(=O)(=O)N(C)C)cc2)o1 | 13 | 19* | 14 | 0 | 2 | 4
CC(C)(C)NC(=O)C1C(c2ccccc2)=Nc2ccccc2N1C(=O)c1ccc(C(F)(F)F)cc1 (configuration not stated) | -7 | 6 | 0 | -1 | 0 | -4
N#C/C(=C\c1ccccc1)C(=O)NNS(=O)(=O)c1ccc(Br)cc1 | 4 | 19* | 7 | 2 | 1 | -1
CCN(CC)CCOC(=O)c1ccc(NC(=O)C2(c3ccccc3)CCCC2)cc1 | 36* | -41 | -13 | -15 | 3 | 21
CCSC1=C(C#N)C(c2ccccc2Cl)C(C(=O)c2cccs2)C(O)(C(F)(F)F)N1 (configuration not stated) | 6 | 9 | 1 | -2 | 2 | 8
COc1ccc(CCN2C(=O)CSC2=Nc2ccc(C(C)C)cc2)cc1OC | 35* | -34 | -12 | -6 | 11 | 37*
O=C(CN1CCN(c2ccccc2)CC1)Nc1ccncc1 | 5 | 1 | -4 | 3 | 3 | -10
CC1(OC(=O)C2CCCC2)C(=O)C=C2C=C(c3ccsc3)N(C3CCCC3)C=C2C1=O (configuration not stated) | 1 | -8 | 6 | 39* | 1 | -7
COc1cccc(NC(=O)COC(=O)c2c3c(nc4ccccc24)CCC(C)C3)c1 (configuration not stated) | 26 | -22 | -12 | -4 | 6 | 41*
COCCNC(=O)C1CCCN(C(=O)c2ccc(SC(F)(F)F)cc2)CC1 (configuration not stated) | -2 | 2 | -5 | 1 | 0 | 3
CC(NC(=O)C1CCC(C(C)(C)C)CC1)C(c1ccccc1)N1CCOCC1 (configuration not stated) | -1 | -2 | -6 | -2 | -1 | 6
O=C(c1cccs1)n1cc(C(=S)N2CCOCC2)c2ccccc21 | 3 | -3 | -5 | -3 | 1 | 7
COc1ccccc1NC(=O)N(C)C[C@@H]1OCc2cn(nn2)CCCC(=O)N([C@H](C)CO)C[C@H]1C | -4 | 3 | 0 | 0 | 0 | 1
CCCCN(CCCC)/C(N)=N/c1nc(C)cc(C)n1 | 5 | -1 | -1 | -6 | 1 | 1
Cc1ccc(S(=O)(=O)N2CC3C(=O)C[C@@H](c4ccccc4)N(S(=O)(=O)c4cccc(Cl)c4)C3CC2c2ccccc2)cc1 (some centres not stated) | 1 | -5 | -6 | 1 | 4 | 6
O=C1C(Nc2ccc(O)cc2)=C/C(=N/S(=O)(=O)c2cccs2)c2ccccc21 | 35* | 2 | -10 | -7 | 9 | 7
CN(C)c1nn(C(=O)Nc2cccc(C(F)(F)F)c2)cc1-c1ccccc1 | 36* | -15 | -16 | 5 | 17 | 27*
CC(=O)Nc1cccc(/C(C)=N/Nc2ccc(S(=O)(=O)Nc3ccccc3C(=O)O)cc2[N+](=O)[O-])c1 | 9 | -3 | 20* | 2 | -2 | -13
Cc1ccc(-c2nn(-c3ccccc3)cc2CN(Cc2ccccc2)C(=O)c2ccco2)o1 | 10 | -13 | -27 | 2 | 10 | 52*
CCOC(=O)C1=CCN(S(=O)(=O)c2ccc(F)cc2)C1c1ccc(Cl)c(Cl)c1 (configuration not stated) | 2 | -8 | -7 | -5 | 1 | 14
O=c1[nH][nH]c2c1[C@H](C1CCCC1)O[C@H](CCc1ccccc1)C2 | -16 | 14 | 16 | 3 | 0 | -28
C=C1C(=O)[C@]23C[C@H]1CCC2[C@@]1(C)C(C[C@@H]3O)[C@](C)(C(=O)OC)CC[C@@H]1OC(C)=O (some centres not stated) | 17 | -5 | -15 | 11 | 16 | 58*
COc1ccc(-c2cc(C(=O)N3CCN(c4ccccc4O)CC3)c3ccccc3n2)cc1 | 18 | -35 | -11 | 2 | 24 | 29*
CCN(CC)CCOC(=O)C1(c2ccc(OC)c(OC)c2)CCCC1 | 28* | -16 | -12 | -8 | 1 | 6

Screening results as filed in PubChem BioAssay.
